Screens as filed in PubChem.
SUMO1-SIM PPI = alters human SUMO1 binding to SIM partners | P63165 | SUMO1 binding to a labelled peptide, TR-FRET, 1 h | inhibition, % at 20 µM | hit rate 0.33% among 360,000 | AID 602429; in the data active = inhibition above about 37%
Target sequence (P63165 whole entry, looked up): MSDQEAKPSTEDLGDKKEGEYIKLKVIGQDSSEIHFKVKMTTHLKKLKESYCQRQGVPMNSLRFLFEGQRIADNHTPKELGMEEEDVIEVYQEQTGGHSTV
STEP block = inhibitors of human striatal-enriched phosphatase STEP. P54829. recombinant STEP, OMFP fluorogenic substrate, fluorescence. inhibition, % at 20 µM. hit rate 0.25% among 360,000. AID 588621;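 active = inhibition at 20 µM, scaled per plate between control wells, above about 37%, limit read from the data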;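 also: 0% = DMSO with enzyme and substrate and 100% = substrate only without enzyme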
Target sequence (P54829 whole entry, looked up): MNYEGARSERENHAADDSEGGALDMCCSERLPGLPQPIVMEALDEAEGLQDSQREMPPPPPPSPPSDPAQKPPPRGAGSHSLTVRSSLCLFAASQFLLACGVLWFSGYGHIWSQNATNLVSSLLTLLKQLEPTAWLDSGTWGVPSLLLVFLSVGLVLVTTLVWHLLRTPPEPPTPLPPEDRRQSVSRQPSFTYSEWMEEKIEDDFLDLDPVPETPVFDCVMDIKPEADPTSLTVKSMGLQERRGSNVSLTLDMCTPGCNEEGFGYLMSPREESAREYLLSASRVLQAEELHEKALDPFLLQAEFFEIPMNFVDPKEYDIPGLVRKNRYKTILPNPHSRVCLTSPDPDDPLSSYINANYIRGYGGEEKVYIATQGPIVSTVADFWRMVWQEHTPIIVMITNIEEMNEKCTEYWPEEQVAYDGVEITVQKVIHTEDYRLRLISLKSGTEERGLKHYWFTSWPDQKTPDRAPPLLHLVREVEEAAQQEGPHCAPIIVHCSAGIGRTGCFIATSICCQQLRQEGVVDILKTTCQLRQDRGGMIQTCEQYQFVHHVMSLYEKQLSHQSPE
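System: STEP (striatal-enriched tyrosine phosphatase) enzyme, cell-free; medium: Bis-Tris pH 6.0 buffer with DTT, detergent; dosing: 20 µM, 1% DMSO; times: reaction 20 min, ambient temperature; detection: fluorescence, 480/540 nm; read-out basis: normalized % inhibition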
Scp1 inh = Scp-1 (human) phosphatase inhibition | inhibition, % at 20 µM | Q9GZU7 | Recombinant Scp1, phosphopeptide, malachite green phosphate absorbance | hit rate 0.88% among 340,000;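 active = inhibition above about 50% at 20 µM, limit read from the data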;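 also: plate controls were DMSO wells with enzyme for no effect and wells lacking enzyme for full effect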
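System: SCP-1 catalytic domain; Reagent: Phospho 17-mer peptide substrate; Doses: one concentration, 20 µM, with 1.0% DMSO; Incubation: 45 min room-temperature reaction, 5 min colour, 30 min stabiliser; Signal: Phosphate-binding colour reagent, absorbance read at 630 nm.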
CSN deneddyl inh = blocks human CSN-mediated cullin deneddylation; Q92905; Purified CSN, SCF-Nedd8-OG deneddylation, fluorescence polarization; inhibition, % at 12.5 µM; hit rate 0.38% among 360,000; AID 651999;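 active = pattern-corrected inhibition above about 35%, with an unprinted fluorescence ratio check between 0.5 and 1.5, limit read from the data, passing the limit was not always enough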;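 also: 0% = enzyme with substrate and 100% = substrate without enzyme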
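Test system: Human Csn5 produced in HEK293T cells | Compound: 12.5 µM single point | Times: 90 min, room temperature | Signal: Fluorescence polarization readout | Read-out basis: % inhibition of substrate cleavage by Csn5 | Controls: no-enzyme wells high, enzyme-with-substrate wells low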
LMPTP inh = LMPTP (human) inhibition. recombinant LMPTP-A, OMFP fluorogenic substrate, fluorescence intensity. inhibition, % at 20 µM. hit rate 0.22% among 360,000. AID 651560;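 active = compounds that cut the enzyme signal by at least half of the control window in the single-dose screen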;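 also: plate controls were DMSO wells with enzyme plus substrate for no effect and substrate without enzyme for full effect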
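Test system: LMPTP-A phosphatase enzyme; input: 0.625 nM LMPTP-A final; reagent: OMFP substrate, 400 µM final; compound dosing: 20 µM single dose, 3% DMSO; incubation: 50 min dark incubation at room temperature; measured by: endpoint fluorescence intensity from OMFP dephosphorylation; measure: % inhibition relative to no-enzyme and uninhibited control wells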
DNMT1 block = inhibitors of human DNMT1; P26358; DNMT1 molecular beacon, Hinp1I cleavage, fluorescence; inhibition (reported as % activation of signal), % at 10 µM; hit rate 0.83% among 360,000; AID 588458; in the data active = inhibition above about 50%
* = called active by the depositor. In the library only some 2% were active in any assay of this set; here they are far more common.

CCCCCCc1cc2cc(-c3nnc(-c4ccccc4O)o3)c(=O)oc2cc1O was read as SUMO1-SIM PPI 8, STEP block -1, Scp1 inh -8, CSN deneddyl inh -73, LMPTP inh 1 and DNMT1 block 87*.
`Cc1ccc(NC(=O)C2CC(=O)N(c3ccc4c5c(cccc35)CC4)C2)cc1` (stereo not drawn) gave SUMO1-SIM PPI -13, STEP block 0, Scp1 inh -9, CSN deneddyl inh 35*, LMPTP inh 2 and DNMT1 block -10.
`O=C(OCC(=O)N1CCCC1)c1cccc(Br)c1` gave SUMO1-SIM PPI 67*, STEP block -2, Scp1 inh 2, CSN deneddyl inh 5, LMPTP inh -2 and DNMT1 block 3.
`Cc1ccccc1OCC(=O)N(CC(C)C)c1c(N)n(CC(C)C)c(=O)[nH]c1=O` gave SUMO1-SIM PPI -1, STEP block -6, Scp1 inh -10, CSN deneddyl inh -1, LMPTP inh 0 and DNMT1 block 1.
N#Cc1c(/N=C/c2ccc(-c3ccc(C(=O)O)c(Cl)c3)o2)sc2c1CCCC2 was read as SUMO1-SIM PPI -6, STEP block 7, Scp1 inh 17, CSN deneddyl inh 4, LMPTP inh 0 and DNMT1 block 9.
For C=CCN1C(=O)c2ccc(C(=O)NCCc3ccc(F)cc3)cc2C1=O the results were SUMO1-SIM PPI -28, STEP block 2, Scp1 inh -8, CSN deneddyl inh 4, LMPTP inh 0 and DNMT1 block 2.
CCOc1cccc(CNc2ccc(O)cc2)c1OCc1ccccc1Cl was read as SUMO1-SIM PPI 44*, STEP block -6, Scp1 inh -8, CSN deneddyl inh 27, LMPTP inh 22 and DNMT1 block -46.
Screening COC1CCCN(C(=O)c2ccc(OC3CCN(S(=O)(=O)N(C)C)CC3)cc2)C1 (stereo not drawn) returned SUMO1-SIM PPI -4, STEP block 0, Scp1 inh -4, CSN deneddyl inh -6, LMPTP inh 0 and DNMT1 block 1.
O=[N+]([O-])c1cc(C(F)(F)F)ccc1NCCOc1ccccc1 was read as SUMO1-SIM PPI -10, STEP block 1, Scp1 inh -1, CSN deneddyl inh -7, LMPTP inh 2 and DNMT1 block 0.
For COc1cc(CCc2ccccc2)c(C(=O)O)c(O)c1CC=C(C)C the results were SUMO1-SIM PPI 4, STEP block -4, Scp1 inh -7, CSN deneddyl inh -3, LMPTP inh 1 and DNMT1 block -11.
O=C(NCc1ccco1)C1Cc2ccccc2CN1C(=O)c1ccco1 (stereo not drawn) was read as SUMO1-SIM PPI 3, STEP block -1, Scp1 inh 36, CSN deneddyl inh 7, LMPTP inh 3 and DNMT1 block 4.
For O=C(COC(=O)c1ccc([N+](=O)[O-])s1)Nc1ncc(C(F)(F)F)cc1Cl the results were SUMO1-SIM PPI 23, STEP block 4, Scp1 inh -3, CSN deneddyl inh 38*, LMPTP inh 0 and DNMT1 block 10.
`COc1ccc(O)c(C(=O)c2cc(C#N)c(=O)n(-c3ccc(Cl)cc3)c2)c1` gave SUMO1-SIM PPI -26, STEP block -3, Scp1 inh -20, CSN deneddyl inh 36*, LMPTP inh 0 and DNMT1 block -4.
`O=C(CCCSc1nc2ccccc2[nH]1)NC1CCCCC1` gave SUMO1-SIM PPI -4, STEP block 0, Scp1 inh 4, CSN deneddyl inh -3, LMPTP inh -1 and DNMT1 block 7.
O=C1Nc2ccccc2/C1=C/c1cnc(-c2ccccc2)[nH]1 was read as SUMO1-SIM PPI 43*, STEP block -5, Scp1 inh -3, CSN deneddyl inh 6, LMPTP inh 18 and DNMT1 block 27.
Cc1cc(/C=C2/C(=O)N(C)C(=S)N2C)c(C)n1C1CC1 was read as SUMO1-SIM PPI -7, STEP block -6, Scp1 inh -4, CSN deneddyl inh 6, LMPTP inh 0 and DNMT1 block -15.
`O=[N+]([O-])c1ccc(Sc2nc3ccccc3o2)c([N+](=O)[O-])c1` gave SUMO1-SIM PPI -17, STEP block 5, Scp1 inh -6, CSN deneddyl inh 21, LMPTP inh 2 and DNMT1 block 52*.
Screening O=C(C=P(c1ccccc1)(c1ccccc1)c1ccccc1)c1ccccc1-c1ccccc1C(=O)C=P(c1ccccc1)(c1ccccc1)c1ccccc1 returned SUMO1-SIM PPI -39, STEP block 7, Scp1 inh 36, CSN deneddyl inh 22, LMPTP inh 59* and DNMT1 block 8.
Screening Cc1ccc(/C=C2/C(=N)N3N=C(CC(=O)N4CCCC4)SC3=NC2=O)o1 returned SUMO1-SIM PPI -14, STEP block 0, Scp1 inh -5, CSN deneddyl inh 6, LMPTP inh 1 and DNMT1 block 2.
Screening Cc1ccc(S(=O)(=O)N2CCOCC2)cc1C(=O)Nc1ccncc1 returned SUMO1-SIM PPI -3, STEP block 1, Scp1 inh -4, CSN deneddyl inh -3, LMPTP inh -1 and DNMT1 block -4.
For CC(C)Nc1ccc(Nc2ccnc3cc4ccccc4cc23)cc1 the results were SUMO1-SIM PPI -69, STEP block 4, Scp1 inh -4, CSN deneddyl inh 5, LMPTP inh 22 and DNMT1 block 66*.
`CC1=NN(c2ccc(C(=O)O)c(N)c2)C(=O)C1` gave SUMO1-SIM PPI 5, STEP block 8, Scp1 inh 42, CSN deneddyl inh 16, LMPTP inh 4 and DNMT1 block 44.
COC(=O)c1cc(CNC(=O)c2ccc(S(=O)(=O)N(C)c3ccccc3)cc2)ccc1OC was read as SUMO1-SIM PPI -10, STEP block -2, Scp1 inh -11, CSN deneddyl inh -4, LMPTP inh -8 and DNMT1 block -9.
CC1(C(=O)NS(=O)(=O)c2ccc3c(c2)CCO3)CCN1C(=O)C1(c2ccc(Cl)cc2)CC1 (stereo not drawn) was read as SUMO1-SIM PPI 4, STEP block -2, CSN deneddyl inh 1, LMPTP inh -2 and DNMT1 block 1.
CCOC(=O)COc1ccc(Br)cc1/C=C/c1[nH]c(=O)[nH]c(=O)c1[N+](=O)[O-] was read as SUMO1-SIM PPI 24, STEP block 4, Scp1 inh -1, CSN deneddyl inh 39*, LMPTP inh -1 and DNMT1 block 17.
`O=S(=O)(c1ccccc1)c1nnn2c1nc(NC1CCN(Cc3ccccc3)CC1)c1ccccc12` gave SUMO1-SIM PPI -66, STEP block 7, Scp1 inh 0, CSN deneddyl inh -1, LMPTP inh 66* and DNMT1 block -1.
CCCCc1ccc(-c2csc(/C(C#N)=C\c3ccco3)n2)cc1 was read as SUMO1-SIM PPI -1, STEP block 1, Scp1 inh -1, CSN deneddyl inh 26, LMPTP inh 2 and DNMT1 block 8.
For Cc1ccc(Cn2cc(/C=N/Nc3ccc([N+](=O)[O-])cn3)c3ccccc32)cc1 the results were SUMO1-SIM PPI -17, STEP block 1, Scp1 inh 2, CSN deneddyl inh 25, LMPTP inh 3 and DNMT1 block 34.
